Calls of active or inactive are those of the source.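 The calls were made as follows, unless noted: active = mean duplicate potentiation above the buffer control mean plus 5 SD of buffer wells; inactive = the rest.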

The source of these data is PubChem BioAssay.

A short description of assay [1]: nonspecific flux increase, KCNQ1-free cells – parental CHO cells, counter-screen for KCNQ1 potentiator project (AID 493006;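 active = duplicate-averaged activation above buffer control mean plus 5 SD of those controls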). The following applies: parental CHO-K1 cells, FluxOR thallium flux, at 10 µM; active compounds read high. The method in brief: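 Assay system: parental CHO-K1 cells lacking KCNQ1, loaded with FluxOR thallium dye; timing: dye 90 min RT, compound 20 min RT; signal: kinetic thallium-flux fluorescence; repeats: duplicate wells per compound, percent values averaged; benchmarks: buffer and R-L3 controls; reagent: Potassium/thallium depolarization pulse; read-out: fluorescence change ratio scaled 0% buffer, 100% R-L3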

The target of assay [2] is Potassium voltage-gated channel subfamily KQT member 1 (Homo sapiens) (UniProt P51787). Kind of assay: enhancement of KCNQ1 channel thallium flux – FluxOR thallium flux, CHO cells, duplicates, confirmation (AID 493007;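 active = potentiation averaged over duplicate wells exceeding buffer-only control mean by more than 3 SD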;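 as to outcome: cells depolarized by a potassium plus thallium sulfate stimulus after compound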). The following applies: KCNQ1 cell line, FluxOR thallium flux fluorescence, at 10 µM; active compounds read high, % of reference activator effect, buffer zero. The method in brief:
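material = CHO cells stably expressing the KCNQ1 potassium channel | repeats = duplicate wells per compound | measure = percent activation between buffer and R-L3 responses | signal = FluxOR thallium-flux fluorescence, kinetic read | schedule = FluxOR dye loading 90 min, compound exposure 20 min, room temperature | control set = buffer and R-L3 controls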

Assay [3] deals with Potassium voltage-gated channel subfamily KQT member 2 (Rattus norvegicus) (UniProt O88943). Kind of assay: KCNQ2 thallium flux enhancement – KCNQ2-CHO-K1 cells, selectivity assay for KCNQ1 potentiator project (AID 493009).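 Also: assay conditions were tuned for KCNQ1 rather than KCNQ2 modulators; signal is max minus min fluorescence divided by baseline after thallium stimulus.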 The following applies: FluxOR thallium flux fluorescence, at 10 µM; active compounds read high, scaled: buffer 0, activator control 100.
Sequence of Potassium voltage-gated channel subfamily KQT member 2 (Rattus norvegicus) (O88943 whole entry, looked up): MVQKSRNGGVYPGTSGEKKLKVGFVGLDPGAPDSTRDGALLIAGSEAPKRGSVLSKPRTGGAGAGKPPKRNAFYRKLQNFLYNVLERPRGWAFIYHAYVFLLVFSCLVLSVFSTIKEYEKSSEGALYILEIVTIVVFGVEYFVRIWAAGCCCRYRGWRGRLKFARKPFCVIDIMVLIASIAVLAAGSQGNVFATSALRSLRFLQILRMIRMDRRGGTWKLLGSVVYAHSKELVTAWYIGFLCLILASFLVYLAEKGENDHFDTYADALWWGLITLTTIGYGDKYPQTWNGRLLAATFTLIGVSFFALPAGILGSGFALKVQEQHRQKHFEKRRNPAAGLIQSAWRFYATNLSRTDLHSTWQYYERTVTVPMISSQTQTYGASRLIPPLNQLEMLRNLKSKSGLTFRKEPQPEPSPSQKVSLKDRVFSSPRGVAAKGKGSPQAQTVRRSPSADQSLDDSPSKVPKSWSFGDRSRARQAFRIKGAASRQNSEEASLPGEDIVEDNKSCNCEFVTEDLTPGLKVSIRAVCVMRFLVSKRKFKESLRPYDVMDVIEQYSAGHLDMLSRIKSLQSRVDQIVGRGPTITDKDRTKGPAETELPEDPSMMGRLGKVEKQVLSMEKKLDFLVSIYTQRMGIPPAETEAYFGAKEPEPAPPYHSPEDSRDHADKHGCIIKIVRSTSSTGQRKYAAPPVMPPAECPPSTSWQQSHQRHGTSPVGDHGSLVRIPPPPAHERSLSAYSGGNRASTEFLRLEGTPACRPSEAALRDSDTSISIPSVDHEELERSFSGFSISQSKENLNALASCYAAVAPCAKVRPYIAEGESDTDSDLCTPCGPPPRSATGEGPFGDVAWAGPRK
Assay [4] has as its target Potassium voltage-gated channel subfamily KQT member 1 (Homo sapiens) (UniProt P51787). The experiment in a line: KCNQ1 activators by electrophysiology – IonWorks patch clamp, KCNQ1-CHO cells, orthogonal assay for KCNQ1 potentiator project, confirmation (AID 493184;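 active = current rise at least 3 SD above the untreated control mean in each of two repeat wells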). The following applies: automated patch clamp current, at 10 µM; active compounds read high. Put shortly: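 Assay system – CHO cells carrying KCNQ1 · Medium – pH 7.4 external bath · Probe or stimulus – depolarizing pulse to +40 mV from -90 mV · Compound dosing – one dose, 10 µM final · Measured by – automated perforated-patch electrophysiology · Measure – % potentiation of steady-state current relative to pre-compound · Repeats – two replicates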

Assay [5] has as its target Potassium voltage-gated channel subfamily E member 1 (Homo sapiens) + Potassium voltage-gated channel subfamily KQT member 1 (Homo sapiens) (UniProt P15382+P51787). The experiment in a line: KCNQ1-E1 channel activation – thallium flux, CHO-K1 KCNQ1/E1 cells, selectivity assay for KCNQ1 potentiator project, confirmation (AID 493186;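 active = mean duplicate activation above the buffer control mean plus 5 SD of those controls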). Particulars: FluxOR thallium flux, at 10 µM; active compounds read high. The method in brief: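 Assay system: CHO-K1 cells with KCNQ1/E1 | Dosing: Single compound concentration per well | Incubation: Dye 90 min, compound 20 min, room temperature | Measured by: FluxOR Tl+ flux fluorescence, kinetic read | Controls: Buffer low control, R-L3 high control | Replicates: Duplicate wells per compound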

Sequence of Potassium voltage-gated channel subfamily E member 1 (Homo sapiens) + Potassium voltage-gated channel subfamily KQT member 1 (Homo sapiens) (P51787 whole entry, looked up): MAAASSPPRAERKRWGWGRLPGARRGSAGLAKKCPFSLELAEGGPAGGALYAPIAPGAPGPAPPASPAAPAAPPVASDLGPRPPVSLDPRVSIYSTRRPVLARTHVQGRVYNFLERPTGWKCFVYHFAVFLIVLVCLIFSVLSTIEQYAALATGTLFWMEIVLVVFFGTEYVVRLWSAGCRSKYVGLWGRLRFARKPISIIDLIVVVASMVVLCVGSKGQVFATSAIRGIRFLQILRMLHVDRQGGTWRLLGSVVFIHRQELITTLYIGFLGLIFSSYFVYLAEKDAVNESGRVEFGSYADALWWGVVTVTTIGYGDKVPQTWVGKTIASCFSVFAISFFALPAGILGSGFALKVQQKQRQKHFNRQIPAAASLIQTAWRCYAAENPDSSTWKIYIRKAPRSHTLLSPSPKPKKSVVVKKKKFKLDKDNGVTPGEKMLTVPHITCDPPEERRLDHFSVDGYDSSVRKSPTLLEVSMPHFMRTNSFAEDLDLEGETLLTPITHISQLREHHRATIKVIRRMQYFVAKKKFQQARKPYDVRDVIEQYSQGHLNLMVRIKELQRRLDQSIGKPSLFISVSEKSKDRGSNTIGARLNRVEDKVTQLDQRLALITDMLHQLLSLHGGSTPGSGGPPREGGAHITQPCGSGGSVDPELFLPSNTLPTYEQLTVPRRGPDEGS
Sequence of Potassium voltage-gated channel subfamily KQT member 1 (Homo sapiens) (P51787 whole entry, looked up): as above

As to `Cc1ccc(-c2nnc(SCC(=O)N/N=C/c3ccccc3C(=O)O)n2-c2ccc(Cl)cc2)cc1`, the outcome in assay [1], in assay [2], in assay [3], in assay [4] and in assay [5] was inactive.
For the compound `CC(C)c1ccc(OCC(=O)NNC(=S)NC(=O)c2cccs2)c(Br)c1`, the result in assay [1], in assay [3], in assay [4] and in assay [5] was inactive. For the same compound, the potentiation in assay [2] is 22% (active).
For `O=C1CCCCCN1Sc1ccccc1`, the outcome in assay [1], in assay [3], in assay [4] and in assay [5] was inactive. For the same compound, the potentiation in assay [2] was 18.5% (active).
Take `CCC(C)NC(=O)Cn1c(-c2ccccc2)cc(C(C)=O)c1C` (stereo not given): the outcome in assay [1], in assay [3], in assay [4] and in assay [5] was inactive. Moreover, the potentiation in assay [2] is 22% (active).
As for `CC(c1nccs1)N(C)C(=O)CCc1nnc(Cc2c[nH]c3ccccc23)o1` (stereo not given), the result in assay [1], in assay [2], in assay [3], in assay [4] and in assay [5] was inactive.
As for `COc1c(Br)cc(/C=N/n2c(-c3ccccc3)n[nH]c2=S)c(O)c1Br`, the result in assay [1], in assay [2], in assay [3], in assay [4] and in assay [5] was inactive.
With `Clc1ccc(Nc2ccc(Cl)nn2)cc1`, the result in assay [1], in assay [2], in assay [4] and in assay [5] was inactive. Besides, the potentiation in assay [3] was 147% (active).
Consider `CCn1c2ccccc2c2cc(CC(N)=O)ccc21`, for which the result in assay [1], in assay [2], in assay [3], in assay [4] and in assay [5] was inactive.
As for `COc1ccccc1OCCCc1c(C)n[nH]c1C`, the outcome in assay [1], in assay [2], in assay [3], in assay [4] and in assay [5] was inactive.
Regarding `CCOC(=O)N1CCN(C(=S)NC(=O)c2ccc(F)c(F)c2)CC1`, the outcome in assay [1], in assay [2], in assay [3], in assay [4] and in assay [5] was inactive.
On to `O=C(CNC(=S)NC(=O)c1ccc(Br)o1)c1ccccc1`, for which the outcome in assay [1], in assay [2], in assay [3], in assay [4] and in assay [5] was inactive.
As to `COC(=O)c1sc(NC(=S)NC(=O)c2ccccc2)nc1C`, the result in assay [1], in assay [2], in assay [3], in assay [4] and in assay [5] was inactive.
For the compound `Cc1ccc(-n2c(C)cc(/C=N/NC(=O)c3ccncc3)c2C)cc1C`, the outcome in assay [1], in assay [3], in assay [4] and in assay [5] was inactive. The potentiation in assay [2] was 30% (active).
Consider `COc1ccc(Cn2c(=O)c3[nH]cnc3n(-c3ccccc3C)c2=O)cc1`, for which the result in assay [1], in assay [2], in assay [3], in assay [4] and in assay [5] was inactive.
On to `CCOC(=O)SC1=N/C(=C\c2ccc(N(C)C)cc2)C(=O)S1`, for which the outcome in assay [1], in assay [2], in assay [3] and in assay [4] was inactive. Moreover, the activation in assay [5] was 15.3% (active).
In the case of `Oc1c(/C=N/c2ccccn2)sc2ccccc12`, the outcome in assay [1], in assay [3], in assay [4] and in assay [5] was inactive. The potentiation in assay [2] was 18% (active).
`OCCNCc1cc(Br)ccc1OCc1ccccc1Cl`: the outcome in assay [1], in assay [2], in assay [3], in assay [4] and in assay [5] was inactive.
On to `O=C(NC(=S)Nc1ccc(CN2CCOCC2)cc1)c1ccc(-c2cccc(Cl)c2)o1`, for which the result in assay [1], in assay [4] and in assay [5] was inactive. Besides, the figures for the potentiation in assay [2] and in assay [3] were 64% (active) and 144% (active), respectively.
With `O=C(NC(=S)NCCc1ccccc1)c1ccco1`, the outcome in assay [1], in assay [2], in assay [3], in assay [4] and in assay [5] was inactive.
For `CC(Oc1ccc2ccccc2c1)C(=O)NNC(=S)NC(=O)c1ccco1` (stereo not given), the outcome in assay [1] and in assay [4] was inactive. The potentiation in assay [2] was 93% (active); in assay [3], 214% (active). Also, the activation in assay [5] was 15.3% (active).
In the case of `Cc1ccc(-c2csc(NC(=O)Cc3ccc(F)cc3)n2)o1`, the outcome in assay [1], in assay [2], in assay [3], in assay [4] and in assay [5] was inactive.
For `Cc1cccc(NC(=O)C2CCCN2S(=O)(=O)c2ccc(Cl)cc2)n1` (stereo not given), the outcome in assay [1], in assay [2], in assay [3], in assay [4] and in assay [5] was inactive.
In the case of `Fc1ccc(-n2cc(-c3ccccc3)c3c(=S)nc[nH]c32)cc1`, the result in assay [1], in assay [3], in assay [4] and in assay [5] was inactive. In addition, the potentiation in assay [2] was 108% (active).
Consider `CC1Oc2ccccc2N(CC(=O)N2CCCCCC2)C1=O` (stereo not given), for which the result in assay [1], in assay [3], in assay [4] and in assay [5] was inactive. In addition, in assay [2], the potentiation is 27.5% (active).
On to `CN1CCN(Cc2ccc(Sc3ccc(Cl)cc3)c([N+](=O)[O-])c2)CC1`, for which the result in assay [1], in assay [3], in assay [4] and in assay [5] was inactive. Further, in assay [2], the potentiation is 17.5% (active).
For `CCN(c1ccccc1)S(=O)(=O)c1ccc(NC(=S)NC(=O)c2ccc(Br)o2)cc1`, the result in assay [1], in assay [4] and in assay [5] was inactive. For the same compound, the potentiation in assay [2] is 76% (active); in assay [3] it was 168% (active).
Take `Cc1ccc(-n2c(C)cc(/C=N/NC(=O)c3ccncc3)c2C)c(C)c1`: the result in assay [1], in assay [2], in assay [3], in assay [4] and in assay [5] was inactive.
In the case of `Cc1ccc(C(=O)NC(=S)NNC(=O)COc2ccc([N+](=O)[O-])cc2)cc1`, the outcome in assay [1], in assay [3], in assay [4] and in assay [5] was inactive. For the same compound, the potentiation in assay [2] is 19.5% (active).
On to `CN(Cc1ccccc1)C(=S)NC(=O)c1ccccc1`, for which the result in assay [1], in assay [4] and in assay [5] was inactive. Moreover, the potentiation in assay [2] was 21.5% (active); in assay [3] it was 157% (active).
Take `Cc1ccc(NC(=S)c2nc3ccccc3s2)cc1`: the result in assay [1], in assay [3], in assay [4] and in assay [5] was inactive. Besides, the potentiation in assay [2] is 32% (active).
